High-throughput results as filed in PubChem.
F508del corr: CFTR F508del correction in bronchial cells. activity (quench increase), % at 7.58 µM. actives 0.36% (n = 350,000). CFBE cells, YFP halide quenching; stimulated with forskolin plus potentiator P3; % fluorescence drop versus neutral controls;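 active = mean added fluorescence quench of at least 8% versus neutral control, with both replicates also reaching 8%; inconclusive = only one of the mean or replicate conditions met; inactive = mean below 8% and not both replicates reaching 8%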;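 note: cells transiently co-express mutant CFTR-F508del with the halide-sensitive YFP; corrector assay measuring rescue of mutant channel to the surface after 24 h compound exposure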
ARNT-TACC3 inh: disruptors of human ARNT/TACC3 interaction; Q9Y6A5; AlphaScreen His-ARNT PAS-B/GST-TACC3 binding, luminescence; TACC3 fragment carries E629A point mutation; inhibition, % at 9.99 µM; actives 0.66% (n = 390,000); AID 623870;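 active = mean inhibition of replicates at least 50% and at least half of replicates each reaching 50%; inconclusive = half or more replicates reach 50% but mean below 50%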;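 note: 0% = complete ARNT plus TACC3 wells and 100% = ARNT alone without TACC3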
CAL PDZ FP-1: blocks peptide binding to the human CAL PDZ domain; purified CAL PDZ, TMR-peptide fluorescence polarization, 1 h; inhibition, % at 24.9 µM; actives 0.92% (n = 300,000); AID 602252;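 active = mean inhibition of at least 30% with at least half of replicates also reaching 30%; inconclusive = no clear call, values can overlap the other calls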;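 note: 0% = DMSO neutral control and 100% = excess unlabeled competitor peptide PRC23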
miR122 inh: inhibitors of miR-122 in Huh7 cells; Huh7 miR-122 Renilla luciferase sensor, 48 h; neutral wells = 0, positive control = 100; activation (reporter increase), % at 12.5 µM; actives 0.3% (n = 340,000);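 active = mean replicate activation score at least 90 and every replicate individually at or above 90; inconclusive = only one of the two criteria met; inactive = neither criterion met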;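 note: higher luciferase means less miR-122 activity so hits act as miR-122 inhibitors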
CAL PDZ FP-2: human CAL PDZ-peptide interaction inhibition | inhibition, % at 20 µM | Q9HD26 | purified CAL PDZ, TMR-peptide fluorescence polarization, 1 h | actives 0.02% (n = 330,000);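 active = highest replicate inhibition of at least 40%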;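 note: plate controls were DMSO neutral control wells for no effect and unlabeled competitor peptide control wells for full effect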
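System: purified tagged CAL PDZ domain construct (CerCALP). Schedule: 1 h incubation at room temperature before polarization reading. Medium: 25 mM sodium phosphate pH 7.4, 150 mM NaCl, TCEP, IgG, Thesit. Read-out: percent inhibition from loss of millipolarization. Measured by: FP readout, S and P plane fluorescence. Probe or stimulus: fluorescent TMR peptide probe.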
PGC1a acetyl inh: modulators of PGC1a acetylation; AID 651687; inhibition, % at 15.6 µM; actives 0.17% (n = 350,000); U2OS PGC1a acetylation, AlphaScreen anti-acetyl-lysine; with virally co-expressed GCN5 acetyltransferase;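 active = every replicate shows inhibition of at least 40%; inconclusive = mean inhibition at least 40% but some replicate below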;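 note: 0% = neutral control wells and 100% = positive control wells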
* marks the source's active call; other numbers are inactive results; ? = inconclusive; . = no result shown; + = active, no number; [ ] = another dose, or the depositor's remark. A selection: hits, their analogues and other compounds. The true share with any hit is near 1.7%.

SMILES | F508del corr | ARNT-TACC3 inh | CAL PDZ FP-1 | miR122 inh | CAL PDZ FP-2 | PGC1a acetyl inh
COC(=O)c1ccc(OCC(O)CN2CCc3cc(OC)c(OC)cc3C2c2ccccc2)cc1 (stereo not given) | 0.3 | 1.2 | 75.8* | -1.8 | -0.4 | -3.5
CN1C(=O)c2cc(NC(=O)C3CC3)ccc2OC[C@@H]2O[C@@H](CC(=O)NCCc3ccncc3)CC[C@@H]21 | -2.6 | 0.5 | . | -3.1[16.7 µM] | . | 1.5
C/C=C/c1ccc2c(c1)O[C@H](CN(C)C(=O)CN1CCOCC1)[C@H](C)CN([C@@H](C)CO)S2(=O)=O | -0.8 | -3.7 | . | -4.2[16.7 µM] | . | 2.9
Cc1nn(C)c(Cl)c1/C=C/C(=O)O | 1.5 | -14.2 | -1.6 | -0.7 | -0.4 | -14.5
CCOC(=O)c1c(NC(=O)c2cccs2)sc(CC)c1-c1cccs1 | . | -1.3 | 30.7* | -8.2 | -2.4 | -9.1
C[C@@H]1CN([C@H](C)CO)C(=O)c2cc(-c3ccncc3)cnc2O[C@H]1CN(C)C(=O)C1CCC1 | -2.7 | . | . | -5.2[16.7 µM] | . | -4.7
C[C@H](CO)N1C[C@H](C)[C@H](CN(C)C)Oc2ccc(NC(=O)Nc3ccc(F)cc3)cc2C1=O | -1.0 | 45.6* | . | 4.4[16.7 µM] | . | 2.9
CCCN1[C@@H]2Cn3c(ccc(-c4ccccc4)c3=O)[C@H]1[C@@H](C(=O)N1CCCCC1)[C@@H]2CO | . | 5.7 | . | . | . | .
Cc1ccc2cccc(OCc3cccc([N+](=O)[O-])c3)c2n1 | -1.2 | 12.1 | 61.2* | 6.4 | . | 7.0
C[C@@H]1CN([C@@H](C)CO)C(=O)c2cccc(NC(=O)NC3CCCCC3)c2O[C@@H]1CN(C)C(=O)Nc1ccc(F)cc1 | -0.2 | -2.1 | . | -9.6[16.7 µM] | . | 3.2
Cc1ccc(S(=O)(=O)N(C)C[C@@H]2Oc3ccc(NS(=O)(=O)c4cn(C)cn4)cc3C(=O)N([C@@H](C)CO)C[C@@H]2C)cc1 | -3.2 | . | . | -3.6[16.7 µM] | . | -13.9
O=C(NNC(=O)c1ccc2ccccc2c1)c1cccc(Br)c1 | -2.8 | -4.2 | -2.8 | . | -0.3 | -3.0
CCN(CC)c1ccc(NC(=O)C2CC(=O)N(Cc3ccccc3)C2)cc1 (stereo not given) | -2.1 | 6.5 | 100.8* | . | -0.8 | .
COC1=C(N)C(=O)c2nc(C)ccc2C1=O | 5.8 | 29.6* | 0.5 | -1.6 | 0.3 | 9.0
O=C(Nc1cc(S(=O)(=O)N2CCOCC2)ccc1Cl)C(=O)c1c(-c2ccccc2)cc2ccccn12 | . | 4.6 | -0.5 | 154.9* | -3.3 | .
C=CCOc1ccc(Br)cc1CNC(C)(C)CO | -1.3 | -5.6 | -3.6 | . | 1.1 | .
O=C(CSc1ccc(-c2cccc([N+](=O)[O-])c2)nn1)N1CCCC1 | -3.8 | 3.1 | 64.9* | . | . | 6.8
CCOC(=O)c1c(N)sc(C(=O)N2CCCCC2)c1C | . | 47.0* | 0.2 | -3.0 | -0.2 | -14.5
Cc1cc(C)c(S(=O)(=O)NCc2ccc3c(c2)OCO3)cc1C | 0.4 | -1.6 | -0.3 | 71.2 | -0.5 | -3.4
C=C1C(=O)[C@]23C[C@H]1CC[C@H]2[C@]1(C)[C@@H](OC(C)=O)CC[C@@](C)(C(=O)OC)[C@H]1C[C@@H]3OC(C)=O | -18.2 | . | . | 2.3 | . | 94.0*
Cc1[nH][nH]c(=O)c1C(c1ccc(-c2ccc(Cl)c(C(=O)O)c2)o1)c1c(C)[nH][nH]c1=O | -0.9 | 13.0 | 3.4 | -4.4 | -0.5 | 39.3
CN(C)c1ccc2c(c1)[C@@H]1C[C@@H](CC(=O)NCc3cc(F)ccc3F)O[C@H](CO)[C@@H]1O2 | -7.3 | + | . | 13.2[16.7 µM] | . | -4.0
Cc1ccc(S(=O)(=O)N2CCCOC2CNC(=O)C(=O)NCCCn2ccnc2)cc1 (stereo not given) | . | 78.2* | -3.6 | . | -0.5 | .
O=C(NCc1ccccn1)Nc1cc(Cl)ccc1Cl | 1.4 | 18.2 | -5.4 | . | -1.8 | .
COc1ccc(/C=N/NC(=S)Nc2ccccc2[N+](=O)[O-])cc1O | 8.8* | -2.1 | . | 8.0 | 0.9 | .
SMILES | F508del corr | ARNT-TACC3 inh | CAL PDZ FP-1 | miR122 inh | CAL PDZ FP-2 | PGC1a acetyl inh
C[C@H](CO)N1C[C@H](C)[C@H](CN(C)C(=O)Nc2cccc3ccccc23)OCCCC[C@H](C)Oc2ccc(NS(=O)(=O)c3cn(C)cn3)cc2C1=O | -1.5 | 29.1 | . | 10.2[16.7 µM] | . | -18.1
Cc1cc(C(=O)Nc2cccc3c2O[C@@H](CN(C)S(C)(=O)=O)[C@H](C)CN([C@H](C)CO)C3=O)n(C)n1 | -2.9 | -3.7 | . | 0.0[16.7 µM] | . | 12.5
C[C@@H]1CCCCO[C@@H](CN(C)Cc2ccc(Cl)c(Cl)c2)[C@@H](C)CN([C@@H](C)CO)C(=O)c2cc(NC(=O)c3ccccc3)ccc2O1 | -2.5 | 10.1 | . | -6.3[16.7 µM] | . | -5.9
COc1ccc(C(=O)N2CCCC(CCC(=O)NCc3ccc(F)c(F)c3)C2)o1 (stereo not given) | . | -3.9 | 50.5* | 1.9 | -0.3 | 18.3
CSc1nc(C)cc(OCC(=O)N/N=C/c2ccccc2O)n1 | . | 49.2* | -2.0 | . | -1.9 | .
CCc1ccc(OCCNc2cc(N3CCNC(C)C3)ccc2[N+](=O)[O-])cc1 (stereo not given) | 12.9* | 25.0 | -3.0 | . | -2.5 | .
CCOC(=O)C1(Cc2cccc(Cl)c2)CCCN(C(=O)c2cccnc2)C1 (stereo not given) | 0.5 | 2.9 | 8.0 | -3.4 | -0.6 | 96.7*
C[C@H](CO)N1C[C@H](C)[C@H](CN(C)C(=O)C2CC2)Oc2cc(-c3cccc(C#N)c3)ccc2S1(=O)=O | 0.8 | 0.2 | . | -2.1[16.7 µM] | . | -16.8
C[C@@H]1CN([C@H](C)CO)C(=O)c2cc(NC(=O)Cc3cn(C)c4ccccc34)ccc2O[C@@H]1CN(C)Cc1ccc(Cl)c(Cl)c1 | 8.1* | -0.2 | . | -8.2[16.7 µM] | . | -2.7
Cc1nc2ccc(NS(=O)(=O)c3c(C)c(C)cc(C)c3C)cc2s1 | . | 5.2 | 2.6 | 124.9* | -2.8 | -2.7
CCN(CC)S(=O)(=O)c1ccc(N/N=C(\C)c2ccncc2)nc1 | -1.9 | 7.4 | -1.6 | 7.0 | -1.5 | .
Cc1ccc(S(=O)(=O)N2CCOC2CNC(=O)C(=O)NCCc2ccccc2)cc1 (stereo not given) | -0.3 | -1.2 | 33.2* | 6.2 | -1.2 | -3.7
OCCN1CCN(Cc2cc(Br)cc(Br)c2O)CC1 | . | -27.1 | . | -1.3 | -0.7 | -4.9
Oc1ccccc1/C=N/Nc1nccnc1Cl | . | 67.0* | -1.8 | 2.1 | -0.7 | -46.6
Cc1ccc(C(=O)CCC(=O)OCC(=O)Nc2ccccc2SCC#N)cc1 | -2.9 | . | -3.6 | . | -0.7 | 0.3
CC(C)NC(=O)N1CC2(C1)[C@H](c1ccccc1)[C@H](CO)N2C(=O)c1ccccn1 | 0.6 | . | . | . | . | -2.0
COc1ccc(-c2cnc3c(NC=O)cc(-c4ccccc4)cn23)cc1OC | 13.2* | . | . | -0.3 | . | -1.2
Fc1ccc(Cn2c(-c3cscn3)nc3ccccc32)c(Cl)c1 | . | -6.5 | -4.1 | -6.2 | . | -17.6
